From ChEMBL document CHEMBL1157173, “Isocoumarin-based inhibitors of pancreatic cholesterol esterase” (Bioorg Med Chem, 2008)

Assay: Binding affinity to pig pancreatic cholesterol esterase
Parameters: species or system Sus scrofa
Method in brief: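 Porcine enzyme assayed in 0.1 M Hepes, pH 7, with 6 mM taurocholate and 1 mM p-nitrophenylbutyrate substrate; hydrolysis followed at 405 nm. Inhibition constants derived from double reciprocal and Dixon plots, and for high-affinity inhibitors from Straus-Goldstein plots.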

O=c1oc(OCCBr)cc2ccc([N+](=O)[O-])cc12
Ki: 50 µM

O=c1oc(OCCCBr)cc2ccc([N+](=O)[O-])cc12
Ki: 33 µM

O=c1oc(OC2CCCC2)c(Cl)c2ccccc12
Ki: 0.95 µM

O=c1oc(OC2CCC(C3CCCCC3)CC2)c(Cl)c2ccccc12 (stereo not given)
Ki: 0.19 µM

Nc1ccc2cc(OCCBr)oc(=O)c2c1
Ki: > 100 µM

O=c1oc(OCCCC2CCCCC2)c(Cl)c2ccccc12
Ki: 0.18 µM

O=c1oc(OCCC2CCCCC2)cc2ccc([N+](=O)[O-])cc12
Ki: > 100 µM

Nc1ccc2c(Cl)c(OCCBr)oc(=O)c2c1
Ki: 26 µM

O=c1oc(OCCC2CCCCC2)c(Cl)c2ccc([N+](=O)[O-])cc12
Ki: 0.7 µM

COc1oc(=O)c2cc([N+](=O)[O-])ccc2c1Cl
Ki: 19 µM

O=c1oc(OCC2CCCCC2)c(Cl)c2ccc([N+](=O)[O-])cc12
Ki: 5.7 µM

O=c1oc(OCCCC2CCCC2)c(Cl)c2ccccc12
Ki: 0.019 µM

O=c1oc(OCCCBr)c(Cl)c2ccc([N+](=O)[O-])cc12
Ki: 1.6 µM

O=c1oc(OC2CCCCC2)c(Cl)c2ccccc12
Ki: 1.2 µM

O=c1oc(OCCCCC2CCCCC2)c(Cl)c2ccccc12
Ki: 0.011 µM

O=c1oc(OCCBr)c(Cl)c2ccc([N+](=O)[O-])cc12
Ki: 0.26 µM

CCCCOc1oc(=O)c2ccccc2c1Cl
Ki: 6.5 µM

COc1oc(=O)c2cc(NC(=O)C3CCCCC3)ccc2c1Cl
Ki: > 25 µM

CCCOc1oc(=O)c2ccccc2c1C(=O)C(F)(F)F
Ki: > 25 µM

COc1oc(=O)c2cc(N)ccc2c1Cl
Ki: 17 µM

O=c1oc(OCCC2CCCC2)c(Cl)c2ccccc12
Ki: 0.26 µM

O=c1oc(OCC2CCCCC2)c(Cl)c2ccccc12
Ki: 1.8 µM

O=c1oc(OCC2CCCC2)c(Cl)c2ccccc12
Ki: 0.36 µM

O=C(c1c(OCC2CCCCC2)oc(=O)c2ccccc12)C(F)(F)F
Ki: > 100 µM

CCCOc1oc(=O)c2ccccc2c1Cl
Ki: 3.6 µM

O=c1oc(OCC2CCCCC2)cc2ccc([N+](=O)[O-])cc12
Ki: 54 µM

O=c1oc(OCCC2CCCCC2)c(Cl)c2ccccc12
Ki: 1.2 µM

O=c1oc(OCCCCCC2CCCCC2)c(Cl)c2ccccc12
Ki: 62 µM

COc1oc(=O)c2cc(NC(=O)c3ccccc3)ccc2c1Cl
Ki: > 250 µM

O=C(c1c(OCCC2CCCCC2)oc(=O)c2ccccc12)C(F)(F)F
Ki: 73 µM
